High-throughput results from PubChem BioAssay.
Apaf1 inhib = inhibitors of human Apaf-1 apoptosome, primary screen, biochemical, DEVD-Rh110 fluorescence, uHTS; Apoptotic protease-activating factor 1 (Homo sapiens), O14727; inhibition, % at 20 µM; AID 489030, 2010; reconstituted apoptosome caspase-3 activity; hit rate 0.71% among 330,000; active means inhibition of at least 40% at 20 µM;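 further: plate controls were DMSO wells for no effect and DEVD-CHO caspase inhibitor wells for full effect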
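Medium: Hepes buffer, pH 7.5 / System: biochemical Apaf-1 apoptosome reconstitution / Measured by: Rh110 fluorescence, excitation 480 nm, emission 540 nm / Times: compound with Apaf-1, dATP, procaspase-3 30 min, then 50 min reaction, room temperature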
GSTO1 inh = inhibitors of recombinant GSTO1, primary screen, counter-screen for RBBP9 inhibitor project, biochemical, fluorescence polarization | activity-based probe fluorescence polarization | inhibition, % at 5.96 µM | hit rate 1.1% among 300,000;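 active means inhibition above the campaign mean inhibition plus 3 SD, cut at about 35% in these data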;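 further: 0% = GSTO1-1 with DMSO and 100% = wells lacking GSTO1-1 enzyme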
PP5 inh = PP5 phosphatase inhibitors, primary screen, biochemical, fluorescence. Serine/threonine-protein phosphatase 5 (Homo sapiens), P53041. purified PP5c, OMFP substrate fluorescence. inhibition, % at 6.7 µM. hit rate 0.18% among 320,000. AID 1987, 2009;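 active means inhibition above the campaign's mean inhibition across all tested compounds plus 3 SD, cut at about 9.5% in these data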;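 further: 0% = DMSO only and 100% = 100 µM cantharidin control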
Target sequence (P53041 whole entry, looked up): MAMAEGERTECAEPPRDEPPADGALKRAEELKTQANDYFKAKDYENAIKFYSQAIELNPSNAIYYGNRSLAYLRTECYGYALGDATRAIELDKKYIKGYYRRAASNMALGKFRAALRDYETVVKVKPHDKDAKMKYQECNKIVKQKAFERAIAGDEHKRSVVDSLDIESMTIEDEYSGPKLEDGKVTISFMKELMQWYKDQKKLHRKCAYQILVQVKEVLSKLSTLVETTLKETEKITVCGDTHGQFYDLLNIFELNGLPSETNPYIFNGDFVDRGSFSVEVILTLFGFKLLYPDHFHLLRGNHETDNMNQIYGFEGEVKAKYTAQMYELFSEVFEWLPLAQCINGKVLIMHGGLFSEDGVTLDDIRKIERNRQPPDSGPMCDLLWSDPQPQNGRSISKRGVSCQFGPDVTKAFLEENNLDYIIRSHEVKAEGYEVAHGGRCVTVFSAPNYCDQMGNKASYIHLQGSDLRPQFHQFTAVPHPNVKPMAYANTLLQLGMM
TDP2 absorb = human TDP2 enzyme inhibitors, primary screen, biochemical, epi absorbance, recombinant enzyme | Tyrosyl-DNA phosphodiesterase 2 (Homo sapiens), O95551 | T5PNP hydrolysis, p-nitrophenol absorbance 415 nm | hit rate 0.34% among 370,000 | inhibition, % at 12.8 µM | AID 720702, 2013;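 active means inhibition above the mean of all tested compounds plus 3 SD, set per campaign, cut at about 25% in these data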;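 further: 0% = DMSO with enzyme and 100% = buffer with substrate but no TDP2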
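Material: recombinant human TDP2; quantity: TDP2 enzyme at 120 nM final; medium: Tris-HCl pH 7.5 with MgCl2; compound: single concentration, 12.8 µM nominal, with 1% DMSO; incubation: 2 h enzyme incubation at 37 °C; signal: epi absorbance; measure: percent inhibition; benchmarks: high control without enzyme, low control DMSO plus TDP2; repeats: singlicate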
PP1 counter = PP1-alpha phosphatase inhibitors, primary screen, counter-screen for PP5 inhibitor project, biochemical, fluorescence, OMFP substrate, single point | hit rate 0.9% among 320,000 | purified PP1alpha | Serine/threonine-protein phosphatase PP1-alpha catalytic subunit (Homo sapiens), P62136 | inhibition, % at 6.7 µM;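 active means inhibition above the mean inhibition of all tested compounds plus 3 SD, computed separately for each screening campaign, cut at about 15% in these data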
GSTO1 confirm = GSTO1 inhibitor hit confirmation, counter-screen for RBBP9 inhibitor project, biochemical, fluorescence polarization, triplicate; shares compounds with GSTO1 inh; recombinant GSTO1, probe fluorescence polarization; inhibition, % at 5.96 µM; hit rate 54% among 2,400;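 active means inhibition above the primary screen's cutoff, its mean inhibition plus 3 SD, cut at about 35% in these data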;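 further: loss of polarization as inhibitors block binding of rhodamine sulfonate ester activity probe; 0% = GSTO1 with DMSO and 100% = wells lacking GSTO1 enzyme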
An asterisk follows results filed as active; . = not tested or not shown. The list is not random: actives were taken first. Their share in the collection is about 2.1%.

SMILES | Apaf1 inhib | GSTO1 inh | PP5 inh | TDP2 absorb | PP1 counter | GSTO1 confirm
O=C(NN=Cc1ccc(O)cc1)C(=O)NN=Cc1ccc(O)cc1 | . | . | . | -4 | . | .
CC(=O)Nc1cn(-c2ccccc2)nc1-c1ccccc1 | 1 | 5 | -2 | -1 | -10 | .
CCOC(=O)N1CCN(C(=O)C[C@H]2C[C@@]3(C(=O)OC)C(=C[C@H](C(C)(C)C)O[C@@H]3C)N(CCc3ccc(OC)c(OC)c3)C2=O)CC1 | . | . | . | -3 | . | .
Cc1cccc(NC(=O)Cn2c(O)c(N=NC(=O)c3ccncc3)c3ccccc32)c1 | 9 | 25 | 0 | -4 | 1 | .
CCOc1ccc(N=Nc2c(C)[nH]n(-c3ccccc3)c2=O)cc1 | 5 | -4 | 0 | 9 | 0 | .
Cc1cccc(COc2ccccc2C(=O)N(C)CC(=O)Nc2cccc(F)c2)c1 | 30 | . | 4 | -11 | -5 | .
O=C1NN(c2ccccc2)C(=O)/C1=C\c1coc2ccc(O)cc2c1=O | 5 | 50* | 0 | -14 | 8 | 36*
CC1(c2ccccc2)NC(=O)N(CC(=O)Nc2nc(-c3ccccn3)cs2)C1=O (centres undefined) | 6 | 7 | 4 | 3 | 12 | .
Cc1ccc(O)c(O)c1 | -4 | 55* | 0 | . | -3 | 3
Cc1ccccc1CN1CCCCC(NC(=O)c2ccc(Br)cc2)C1=O (centres undefined) | . | . | . | 7 | . | .
CCN1c2ccccc2N(C)C1(C)c1ccccc1 (centres undefined) | . | 55* | 5 | . | 2 | 37*
C=C(C)[C@@H]1C2=CC(C(=O)OC)=C(C[C@H](C(=C)C)[C@H]3O[C@H]3C3=C[C@H]1OC3=O)O2 | . | . | . | -3 | . | .
COc1ccc(OC)c(-c2c3cc(O)c(=O)cc-3oc3cc(O)c(O)cc23)c1 | . | 50* | -82 | . | -103 | 73*
CCOC(=O)Cc1nc(N2CCN(C=O)CC2)c2c(C)c(C(=O)OCC)sc2n1 | . | . | . | 8 | . | .
O=C(NCCCn1ccnc1)c1noc2c1CCCC2 | -20 | 7 | 0 | 3 | -3 | .
CC(=O)c1cccc(NC(=O)COC(=O)CCc2ccc(S(=O)(=O)N3CCOCC3)cc2)c1 | -8 | -4 | -2 | -3 | -3 | .
COc1cc(/C=C2\C(=O)N(c3ccc(S(N)(=O)=O)cc3)N=C2C)ccc1OC(=O)c1ccco1 | 91* | 53* | 9 | 13 | 1 | 10
CCC(=O)N(Cc1ccccc1)c1ccccc1C(=O)Nc1cc(OC)ccc1OC | . | . | . | 3 | . | .
CCOC(=O)NC1(Nc2cccc(Cl)c2)Oc2ccccc2O1 | . | 56* | 6 | -1 | 3 | 4
CCCC(=O)Nc1ccc(C(=O)NNC(=S)NC(=O)c2ccc(Br)o2)cc1 | 9 | 44* | 0 | 5 | 0 | 13
CC(C)(C)CC(=O)Nc1cc(S(=O)(=O)N2CCCCCC2)ccc1Cl | 2 | 0 | 0 | -9 | -2 | .
Nc1c(C(=O)OCC2CCCO2)c2nc3ccccc3nc2n1C1CCCCC1 (centres undefined) | 38 | 67* | 1 | 8 | -2 | 13
COc1ccc(C(=O)N(CCc2ccccc2)Cc2ccccc2)cc1S(=O)(=O)N1CCOCC1 | 45* | 9 | 0 | 11 | 0 | .
COc1cc(/C=C2/S/C(=N/S(=O)(=O)c3ccccc3)NC2=O)c([N+](=O)[O-])cc1OC | 14 | 41* | 2 | 1 | 9 | 32
O=C(COC(=O)c1ccccc1Sc1ccc(C(F)(F)F)cc1[N+](=O)[O-])NC(=O)NC1CCCC1 | 40* | 3 | 3 | 3 | 8 | .
CNCc1ccccc1Sc1ccc(O)c(O)c1 | . | 74* | 0 | -1 | -1 | 71*
Fc1ccc(NC(=S)Nc2ccccc2Cl)cc1 | -8 | 2 | 3 | -4 | 2 | .
Cc1nnc(NC(=O)CN2CCN(Cc3ccccc3)CC2)s1 | 9 | 46* | 2 | -4 | -3 | 18
